Measurements from ChEMBL document CHEMBL4689842, “EUbOPEN Chemogenomics Library wave 1” (2021).

Assays:
Format in all cases: toxicity, cell-based
[1] = tested on: Fibroblast; experiment: Multiplex assay against human fibroblast
Summary of the method: (§1)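 With compound added, live cells were imaged on a CQ1 microscope at 37°C and 5% CO2; staining with Hoechst33342, BioTracker Green Microtubule Cytoskeleton Dye, MitoTracker Red and Annexin V Alexa Fluor 680 had been done at seeding. The CellPathfinder machine-learning gating scheme split cells into Hoechst high-intensity objects or normal cells, normal cells into healthy, pyknosed or fragmented nuclei, and pyknosed cells into mitotic or apoptotic. The tubulin, mitochondrial-mass and membrane-permeability phenotypes are per cents of healthy-nucleus cells.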

[2] = tested on: HEK-293T; experiment: Multiplex assay against HEK293T; conditions: human; summary of the method: as §1
[3] = tested on: U2OS; experiment: Multiplex assay against U2OS; conditions: human; summary of the method: as §1
[4] = 12 h, 1 µM, compound concentration 1 uM, replicate 1
[5] = 12 h, 1 µM, compound concentration 1 uM, replicate 2
[6] = 12 h, 10 µM, compound concentration 10 uM, replicate 1
[7] = 12 h, 10 µM, compound concentration 10 uM, replicate 2
[8] = 24 h, 1 µM, compound concentration 1 uM, replicate 1
[9] = 24 h, 1 µM, compound concentration 1 uM, replicate 2
[10] = 24 h, 10 µM, compound concentration 10 uM, replicate 1
[11] = 24 h, 10 µM, compound concentration 10 uM, replicate 2
[12] = 48 h, 1 µM, compound concentration 1 uM, replicate 1
[13] = 48 h, 1 µM, compound concentration 1 uM, replicate 2
[14] = 48 h, 10 µM, compound concentration 10 uM, replicate 1
[15] = 48 h, 10 µM, compound concentration 10 uM, replicate 2

CC(C)C[C@H](NC(=O)[C@H](Cc1ccccc1)NC(=O)CNC(=O)CNC(=O)[C@@H](N)Cc1ccc(O)cc1)C(=O)O [ENKEPHALIN]
Population Apoptotic (%) [1, 4]: 68% | Population Healthy Nuclei (%) [1, 4]: 53% | Population Membrane Permeable-Phenotype (%) [1, 4]: 26% | Population Mitotic Cells (%) [1, 4]: 31% | Population Pyknosed Nuclei (%) [1, 4]: 20% | Population Tubulin-Different-Phenotype (%) [1, 4]: 57% | Total Cell Count [1, 4]: 95 | Population Healthy Nuclei (%) [1, 5]: 82% | Population Pyknosed Nuclei (%) [1, 5]: 5% | Population Tubulin-Different-Phenotype (%) [1, 5]: 34% | Total Cell Count [1, 5]: 70 | Population Apoptotic (%) [1, 6]: 76% | Population Healthy Nuclei (%) [1, 6]: 39% | Population Membrane Permeable-Phenotype (%) [1, 6]: 27% | Population Mitotic Cells (%) [1, 6]: 23% | Population Pyknosed Nuclei (%) [1, 6]: 32% | Total Cell Count [1, 6]: 130 | Population Healthy Nuclei (%) [1, 7]: 86% | Population Tubulin-Different-Phenotype (%) [1, 7]: 11% | Total Cell Count [1, 7]: 62 | Population Healthy Nuclei (%) [1, 8]: 47% | Population Membrane Permeable-Phenotype (%) [1, 8]: 23% | Population Pyknosed Nuclei (%) [1, 8]: 26% | Population Tubulin-Different-Phenotype (%) [1, 8]: 34% | Total Cell Count [1, 8]: 111 | Population Healthy Nuclei (%) [1, 9]: 84% | Population Pyknosed Nuclei (%) [1, 9]: 5% | Population Tubulin-Different-Phenotype (%) [1, 9]: 31% | Total Cell Count [1, 9]: 68 | Population Apoptotic (%) [1, 10]: 60% | Population Healthy Nuclei (%) [1, 10]: 52% | Population Membrane Permeable-Phenotype (%) [1, 10]: 35% | Population Mitotic Cells (%) [1, 10]: 40% | Population Pyknosed Nuclei (%) [1, 10]: 22% | Total Cell Count [1, 10]: 129 | Population Healthy Nuclei (%) [1, 11]: 86% | Population Pyknosed Nuclei (%) [1, 11]: 7% | Population Tubulin-Different-Phenotype (%) [1, 11]: 15% | Total Cell Count [1, 11]: 86 | Population Apoptotic (%) [1, 12]: 63% | Population Healthy Nuclei (%) [1, 12]: 45% | Population Membrane Permeable-Phenotype (%) [1, 12]: 15% | Population Pyknosed Nuclei (%) [1, 12]: 22% | Total Cell Count [1, 12]: 96 | Population Apoptotic (%) [1, 13]: 100% | Population Healthy Nuclei (%) [1, 13]: 73% | Population Membrane Permeable-Phenotype (%) [1, 13]: 22% | Population Mitotic Cells (%) [1, 13]: 0% | Population Pyknosed Nuclei (%) [1, 13]: 1% | Total Cell Count [1, 13]: 81 | Population Apoptotic (%) [1, 14]: 35% | Population Healthy Nuclei (%) [1, 14]: 59% | Population Membrane Permeable-Phenotype (%) [1, 14]: 26% | Population Mitotic Cells (%) [1, 14]: 64% | Population Pyknosed Nuclei (%) [1, 14]: 12% | Population Tubulin-Different-Phenotype (%) [1, 14]: 31% | Total Cell Count [1, 14]: 130 | Population Healthy Nuclei (%) [1, 15]: 76% | Population Membrane Permeable-Phenotype (%) [1, 15]: 18% | Population Mitotic Cells (%) [1, 15]: 0% | Population Pyknosed Nuclei (%) [1, 15]: 0% | Population Tubulin-Different-Phenotype (%) [1, 15]: 24% | Total Cell Count [1, 15]: 118 | Population Apoptotic (%) [2, 4]: 45% | Population Healthy Nuclei (%) [2, 4]: 23% | Population Mitochondria Different-Phenotype (%) [2, 4]: 76% | Population Mitotic Cells (%) [2, 4]: 54% | Population Pyknosed Nuclei (%) [2, 4]: 60% | Total Cell Count [2, 4]: 175 | Population Apoptotic (%) [2, 5]: 9% | Population Healthy Nuclei (%) [2, 5]: 50% | Population Mitotic Cells (%) [2, 5]: 90% | Population Pyknosed Nuclei (%) [2, 5]: 43% | Total Cell Count [2, 5]: 229 | Population Apoptotic (%) [2, 6]: 40% | Population Healthy Nuclei (%) [2, 6]: 32% | Population Mitochondria Different-Phenotype (%) [2, 6]: 84% | Population Mitotic Cells (%) [2, 6]: 60% | Population Pyknosed Nuclei (%) [2, 6]: 57% | Total Cell Count [2, 6]: 230 | Population Apoptotic (%) [2, 7]: 9% | Population Healthy Nuclei (%) [2, 7]: 45% | Population Mitotic Cells (%) [2, 7]: 90% | Population Pyknosed Nuclei (%) [2, 7]: 50% | Total Cell Count [2, 7]: 271 | Population Healthy Nuclei (%) [2, 8]: 21% | Population Mitochondria Different-Phenotype (%) [2, 8]: 41% | Population Normal (%) [2, 8]: 80% | Population Pyknosed Nuclei (%) [2, 8]: 60% | Total Cell Count [2, 8]: 175 | Population Apoptotic (%) [2, 9]: 10% | Population Healthy Nuclei (%) [2, 9]: 66% | Population Mitotic Cells (%) [2, 9]: 89% | Population Pyknosed Nuclei (%) [2, 9]: 28% | Total Cell Count [2, 9]: 294 | Population Healthy Nuclei (%) [2, 10]: 45% | Population Hoechst High Intensity Objects (%) [2, 10]: 14% | Population Mitotic Cells (%) [2, 10]: 51% | Population Normal (%) [2, 10]: 85% | Population Pyknosed Nuclei (%) [2, 10]: 45% | Total Cell Count [2, 10]: 250 | Population Apoptotic (%) [2, 11]: 7% | Population Healthy Nuclei (%) [2, 11]: 71% | Population Mitotic Cells (%) [2, 11]: 92% | Population Pyknosed Nuclei (%) [2, 11]: 23% | Total Cell Count [2, 11]: 374 | Population Healthy Nuclei (%) [2, 12]: 32% | Population Hoechst High Intensity Objects (%) [2, 12]: 25% | Population Mitochondria Different-Phenotype (%) [2, 12]: 26% | Population Mitotic Cells (%) [2, 12]: 51% | Population Normal (%) [2, 12]: 74% | Population Pyknosed Nuclei (%) [2, 12]: 46% | Total Cell Count [2, 12]: 212 | Population Apoptotic (%) [2, 13]: 9% | Population Healthy Nuclei (%) [2, 13]: 82% | Population Mitotic Cells (%) [2, 13]: 90% | Population Pyknosed Nuclei (%) [2, 13]: 11% | Total Cell Count [2, 13]: 546 | Population Apoptotic (%) [2, 14]: 40% | Population Healthy Nuclei (%) [2, 14]: 62% | Population Mitochondria Different-Phenotype (%) [2, 14]: 22% | Population Mitotic Cells (%) [2, 14]: 60% | Population Pyknosed Nuclei (%) [2, 14]: 27% | Total Cell Count [2, 14]: 327 | Population Apoptotic (%) [2, 15]: 18% | Population Healthy Nuclei (%) [2, 15]: 85% | Population Mitochondria Different-Phenotype (%) [2, 15]: 4% | Population Mitotic Cells (%) [2, 15]: 82% | Population Pyknosed Nuclei (%) [2, 15]: 8% | Total Cell Count [2, 15]: 620 | Population Healthy Nuclei (%) [3, 4]: 77% | Population Pyknosed Nuclei (%) [3, 4]: 10% | Population Tubulin-Different-Phenotype (%) [3, 4]: 9% | Total Cell Count [3, 4]: 216 | Population Healthy Nuclei (%) [3, 5]: 82% | Population Pyknosed Nuclei (%) [3, 5]: 5% | Population Tubulin-Different-Phenotype (%) [3, 5]: 34% | Total Cell Count [3, 5]: 70 | Population Healthy Nuclei (%) [3, 6]: 78% | Population Pyknosed Nuclei (%) [3, 6]: 11% | Population Tubulin-Different-Phenotype (%) [3, 6]: 9% | Total Cell Count [3, 6]: 148 | Population Healthy Nuclei (%) [3, 7]: 86% | Population Tubulin-Different-Phenotype (%) [3, 7]: 11% | Total Cell Count [3, 7]: 62 | Population Healthy Nuclei (%) [3, 8]: 82% | Population Pyknosed Nuclei (%) [3, 8]: 9% | Population Tubulin-Different-Phenotype (%) [3, 8]: 9% | Total Cell Count [3, 8]: 218 | Population Healthy Nuclei (%) [3, 9]: 84% | Population Pyknosed Nuclei (%) [3, 9]: 5% | Population Tubulin-Different-Phenotype (%) [3, 9]: 31% | Total Cell Count [3, 9]: 68 | Population Healthy Nuclei (%) [3, 10]: 80% | Population Pyknosed Nuclei (%) [3, 10]: 10% | Total Cell Count [3, 10]: 174 | Population Healthy Nuclei (%) [3, 11]: 86% | Population Pyknosed Nuclei (%) [3, 11]: 7% | Population Tubulin-Different-Phenotype (%) [3, 11]: 15% | Total Cell Count [3, 11]: 86 | Population Healthy Nuclei (%) [3, 12]: 87% | Population Pyknosed Nuclei (%) [3, 12]: 7% | Total Cell Count [3, 12]: 229 | Population Healthy Nuclei (%) [3, 13]: 92% | Population Tubulin-Different-Phenotype (%) [3, 13]: 31% | Total Cell Count [3, 13]: 80 | Population Healthy Nuclei (%) [3, 14]: 84% | Population Pyknosed Nuclei (%) [3, 14]: 8% | Population Tubulin-Different-Phenotype (%) [3, 14]: 5% | Total Cell Count [3, 14]: 251 | Population Healthy Nuclei (%) [3, 15]: 85% | Population Pyknosed Nuclei (%) [3, 15]: 6% | Population Tubulin-Different-Phenotype (%) [3, 15]: 15% | Total Cell Count [3, 15]: 131
